The source made the active and inactive calls. No cut-off for these calls is given here.
Columns and labels:
Huh-7 [1] = test: Cell cycle arrest in human HuH7 cells assessed as accumulation of cells at subG1 phase at 1 uM after 24 hrs by propidium iodide staining-based flow cytometric analysis (reference value: 6.8%); format: functional
Huh-7 [2] = test: Induction of apoptosis in human HuH7 cells assessed as viable cells at 1 uM after 48 hrs by Annexin V-FITC/propidium iodide staining-based flow cytometric analysis (reference value: 97.42%); format: functional; conditions: Huh-7, 48 h, read-out: Activity
Huh-7 [3] = test: Cell cycle arrest in human HuH7 cells assessed as accumulation of cells at subG1 phase at 1 uM after 48 hrs by propidium iodide staining-based flow cytometric analysis (reference value: 3.2%); format: functional
Huh-7 [4] = test: Induction of apoptosis in human HuH7 cells assessed as early apoptotic cells at 1 uM after 72 hrs by Annexin V-FITC/propidium iodide staining-based flow cytometric analysis (reference value: 0.03%); format: functional
Mahlavu [5] = test: Induction of apoptosis in human Mahlavu cells assessed as early apoptotic cells at 1 uM after 24 hrs by Annexin V-FITC/propidium iodide staining-based flow cytometric analysis (reference value: 0.09%); format: functional
Mahlavu [6] = test: Induction of apoptosis in human Mahlavu cells assessed as late apoptotic cells at 1 uM after 72 hrs by Annexin V-FITC/propidium iodide staining-based flow cytometric analysis (reference value: 3.48%); format: functional
Mahlavu [7] = test: Induction of apoptosis in human Mahlavu cells assessed as viable cells at 1 uM after 24 hrs by Annexin V-FITC/propidium iodide staining-based flow cytometric analysis (reference value: 98.51%); format: functional; conditions: read-out: Activity
HCT-116 = test: Cytotoxicity against human HCT116 cells after 72 hrs by SRB assay; format: functional, cell-based; conditions: Homo sapiens, HCT-116, 72 h; read-out: IC50
Summary of the method: (§1)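 SRB assay. Cells plated per well (HCT116 3000; Huh7, Hep3B, HepG2, MCF-7 2000; Mahlavu, FOCUS, SNU475 1000) and grown 24 h. Compounds came from 20 mM DMSO stocks and were tested in triplicate, 40 to 2,5 (or 2,5 to 0,03) per printed range, for 72 h. Cells fixed in 10% TCA, stained with 0.4% SRB, dye dissolved in 10 mM Tris, A515 read. IC50 derived after DMSO normalization.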

HepG2 = test: Cytotoxicity against human HepG2 cells after 72 hrs by SRB assay; format: functional, cell-based; conditions: Homo sapiens, HepG2, 72 h; read-out: IC50; summary of the method: as §1
Huh-7 [8] = test: Induction of apoptosis in human HuH7 cells assessed as early apoptotic cells at 1 uM after 24 hrs by Annexin V-FITC/propidium iodide staining-based flow cytometric analysis (reference value: 0.17%); format: functional
Mahlavu [9] = test: Down-regulation of cyclin E protein expression in human Mahlavu cells at 1 uM after 24 to 72 hrs by Western blot analysis; format: functional, cell-based
Mahlavu [10] = test: Induction of apoptosis in human Mahlavu cells assessed as necrotic cells at 1 uM after 24 hrs by Annexin V-FITC/propidium iodide staining-based flow cytometric analysis (reference value: 0.13%); format: functional
SNU-475 = test: Cytotoxicity against human SNU475 cells after 72 hrs by SRB assay; format: functional, cell-based; conditions: Homo sapiens, SNU-475, 72 h; read-out: IC50; summary of the method: as §1
Mahlavu [11] = test: Cell cycle arrest in human Mahlavu cells assessed as accumulation of cells at G1 phase at 1 uM after 24 hrs by propidium iodide staining-based flow cytometric analysis (reference value: 33.8%); format: functional
Mahlavu [12] = test: Induction of apoptosis in human Mahlavu cells assessed as early apoptotic cells at 1 uM after 48 hrs by Annexin V-FITC/propidium iodide staining-based flow cytometric analysis (reference value: 0%); format: functional
Mahlavu [13] = test: Cell cycle arrest in human Mahlavu cells assessed as accumulation of cells at S phase at 1 uM after 24 hrs by propidium iodide staining-based flow cytometric analysis (reference value: 23.2%); format: functional
Mahlavu [14] = test: Induction of apoptosis in human Mahlavu cells assessed as chromatin condensation at 1 uM by Hoechst staining-based assay; format: functional, cell-based
Huh-7 [15] = test: Cell cycle arrest in human HuH7 cells assessed as accumulation of cells at subG1 phase at 1 uM after 72 hrs by propidium iodide staining-based flow cytometric analysis (reference value: 4.7%); format: functional
MCF-12A = test: Cytotoxicity against human MCF12A cells after 72 hrs by SRB assay; format: cell-based; conditions: Homo sapiens, MCF-12A, 72 h; read-out: IC50
Huh-7 [16] = test: Cytotoxicity against human HuH7 cells after 48 hrs by RTCA analysis; format: functional, cell-based; conditions: Huh-7, 48 h
Summary of the method: (§2)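 xCELLigence impedance real-time growth assay. Huh7 (2000) or Mahlavu (1000) cells plated, treated after 24 h at log phase with a 2-fold dilution series (4 steps) from a top concentration of 1. Cell index recorded every 10 min for 24 h, then every 30 min. Growth inhibition normalized to DMSO; IC50 taken at 24, 48, 72 h.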

Huh-7 [17] = test: Down-regulation of cyclin E protein expression in human HuH7 cells at 1 uM after 24 to 72 hrs by Western blot analysis; format: functional, cell-based
Mahlavu [18] = test: Cytotoxicity against human Mahlavu cells after 72 hrs by SRB assay; format: functional, cell-based; conditions: Homo sapiens, Mahlavu, 72 h; read-out: IC50; summary of the method: as §1
Mahlavu [19] = test: Cell cycle arrest in human Mahlavu cells assessed as accumulation of cells at S phase at 1 uM after 72 hrs by propidium iodide staining-based flow cytometric analysis (reference value: 13%); format: functional
Huh-7 [20] = test: Induction of apoptosis in human HuH7 cells assessed as increase in cleaved PARP levels at 1 uM after 72 hrs by Western blot analysis; format: functional, cell-based
Mahlavu [21] = test: Induction of apoptosis in human Mahlavu cells assessed as increase in cytochrome C levels at 1 uM by Hoechst staining-based assay; format: functional, cell-based
Mahlavu [22] = test: Induction of apoptosis in human Mahlavu cells assessed as viable cells at 1 uM after 72 hrs by Annexin V-FITC/propidium iodide staining-based flow cytometric analysis (reference value: 96.05%); format: functional; conditions: read-out: Activity
Huh-7 [23] = test: Cell cycle arrest in human HuH7 cells assessed as accumulation of cells at G1 phase at 1 uM after 72 hrs by propidium iodide staining-based flow cytometric analysis (reference value: 51.6%); format: functional
Mahlavu [24] = test: Cell cycle arrest in human Mahlavu cells assessed as accumulation of cells at S phase at 1 uM after 48 hrs by propidium iodide staining-based flow cytometric analysis (reference value: 11.6%); format: functional
Huh-7 [25] = test: Down-regulation of cyclin-B1 protein expression in human HuH7 cells at 1 uM after 24 to 72 hrs by Western blot analysis; format: functional, cell-based
Huh-7 [26] = test: Cytotoxicity against human HuH7 cells after 72 hrs by RTCA analysis; format: functional, cell-based; conditions: Huh-7, 72 h; summary of the method: as §2
Mahlavu [27] = test: Induction of apoptosis in human Mahlavu cells assessed as necrotic cells at 1 uM after 72 hrs by Annexin V-FITC/propidium iodide staining-based flow cytometric analysis (reference value: 0.22%); format: functional
Huh-7 [28] = test: Cell cycle arrest in human HuH7 cells assessed as accumulation of cells at S phase at 1 uM after 48 hrs by propidium iodide staining-based flow cytometric analysis (reference value: 19.1%); format: functional
Huh-7 [29] = test: Induction of apoptosis in human HuH7 cells assessed as necrotic cells at 1 uM after 24 hrs by Annexin V-FITC/propidium iodide staining-based flow cytometric analysis (reference value: 0.03%); format: functional

Structure (SMILES) | Activity (Huh-7 [1]) [%] | viability at 1 µM (Huh-7 [2]) [%] | Activity (Huh-7 [3]) [%] | Activity (Huh-7 [4]) [%] | Activity (Mahlavu [5]) [%] | Activity (Mahlavu [6]) [%] | viability at 1 µM (Mahlavu [7]) [%] | IC50 (HCT-116) [µM] | IC50 (HepG2) [µM] | Activity (Huh-7 [8]) [%] | Activity (Mahlavu [9]) | Activity (Mahlavu [10]) [%] | IC50 (SNU-475) [µM] | Activity (Mahlavu [11]) [%] | Activity (Mahlavu [12]) [%] | Activity (Mahlavu [13]) [%] | Activity (Mahlavu [14]) | Activity (Huh-7 [15]) [%] | IC50 (MCF-12A) [µM] | IC50 (Huh-7 [16]) [µM] | also measured
COc1ccc2c3c(c4cc(OC)c(OC)cc4c2c1)CN1CCCC[C@@H]1C3 | 13.6 | 93.8 | 7.5 | 0.1 | 0.12 | 12.74 | 94.2 | 0.7 | 0.06 | 0.07 | Active | 0.57 | 0.014 | 43.8 | 0 | 17.5 | Active | 57.5 | 0.07 | 0.7 | Activity (Huh-7 [17]): Active; IC50 (Mahlavu [18]): 0.016 µM; Activity (Mahlavu [19]): 9.1%; Activity (Huh-7 [20]): Active; Activity (Mahlavu [21]): Active; viability at 1 µM (Mahlavu [22]): 85.3%; Activity (Huh-7 [23]): 24.3%; Activity (Mahlavu [24]): 10.5%; Activity (Huh-7 [25]): Active; IC50 (Huh-7 [26]): 0.7 µM; Activity (Mahlavu [27]): 1.84%; Activity (Huh-7 [28]): 13.5%; Activity (Huh-7 [29]): 0%
COc1ccc2c3c(c4cc(OC)c(OC)cc4c2c1)CN1CCCCC1C3O (racemic) | 23.1 | 94.2 | 25.4 | 0.2 | 0.04 | 35.08 | 98.3 | < 0.001 | 2.7 | 0 | Active | 0.13 | 0.015 | 36.8 | 0 | 14.3 | Active | 62.9 | < 2 | 0.5 | Activity (Huh-7 [17]): Active; IC50 (Mahlavu [18]): 0.01 µM; Activity (Mahlavu [19]): 10.2%; Activity (Huh-7 [20]): Active; Activity (Mahlavu [21]): Active; viability at 1 µM (Mahlavu [22]): 62.7%; Activity (Huh-7 [23]): 17.9%; Activity (Mahlavu [24]): 9.5%; Activity (Huh-7 [25]): Active; IC50 (Huh-7 [26]): 0.4 µM; Activity (Mahlavu [27]): 2.26%; Activity (Huh-7 [28]): 21%; Activity (Huh-7 [29]): 0%
